Assay [1] concerns HCT-116. Description: Zone of inhibition by the compound against HCT116 human tumor cells at dose of 200 ug/disk. Format: functional. The essentials: (§1)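 HCT116 colon carcinoma cells in a soft-agar disk diffusion assay, giving a qualitative measure of cytotoxicity. The test agent is applied on a disk at the stated µg per disk. The zone of inhibition is read in zone units (200 units = 6.5 mm), and a zero zone means no inhibition.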

Assay [2] is described as follows: Zone of inhibition by the compound against Normal fibroblasts at dose of 190 ug/disk; Range 0-350. Format: functional. In a few lines:
(§2)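 Soft-agar disk diffusion assay on L1210 leukemia cells or normal fibroblasts, with the agent applied on a disk at the stated µg per disk. The zone of inhibition is recorded in zone units (200 units = 6.5 mm), and a zero zone denotes no inhibition.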

Assay [3] has as its system L1210. Description: Zone of inhibition by the compound against L1210 Cells at dose of 190 ug/disk; No inhibition. The format is functional, Mus musculus. In a few lines:
as §2

Assay [4] relates to HCT-116. Description: Zone of inhibition by the compound against HCT116 human tumor cells at dose of 190 ug/disk. The format is functional. In a few lines: as §1
Assay [5] can be described thus: Inhibitory concentration against Vascular Endothelial Growth Factor dependent Human Umbilical Vascular Endothelial Cells (VEGF-HUVEC). Format: functional. In a few lines: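 Anti-proliferative IC50 measured in HUVEC whose growth depends on VEGF; reported values are means of at least three experiments.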
Assay [6] in a line: Zone of inhibition by the compound against Normal fibroblasts at dose of 210 ug/disk; Range 0-370. Format: functional. In a few lines: as §2
Assay [7] concerns L1210. The assay is described as follows: Zone of inhibition by the compound against L1210 Cells at dose of 210 ug/disk;. The format is functional, Mus musculus. The essentials:
as §2

Assay [8] deals with HCT-116. The assay is described as follows: Zone of inhibition by the compound against HCT116 human tumor cells at dose of 210 ug/disk. The format is functional. The essentials: as §1
Assay [9] relates to HCT-116. The assay is described as follows: Zone of inhibition by the compound against HCT116 human tumor cells at dose of 115 ug/disk. The format is functional. The essentials:
as §1

The nature of assay [10]: Zone of inhibition by the compound against Normal fibroblasts at dose of 200 ug/disk; Range 0-400. The format is functional. The essentials: as §2
Assay [11] has as its system L1210. The assay is described as follows: Zone of inhibition by the compound against L1210 Cells at dose of 200 ug/disk; No inhibition. Format: functional, Mus musculus. The essentials: as §2
A short description of assay [12]: Zone of inhibition by the compound against Normal fibroblasts at dose of 210 ug/disk; Range 0-400. Format: functional. In a few lines:
as §2

The subject of assay [13] is L1210. The assay is described as follows: Zone of inhibition by the compound against L1210 Cells at dose of 210 ug/disk; No inhibition. The format is functional, Mus musculus. In a few lines:
as §2

Assay [14] concerns L1210. Description: Zone of inhibition by the compound against L1210 Cells at dose of 210 ug/disk; Range 0-60. The format is functional, Mus musculus. The essentials: as §2
Assay [15] can be described thus: Zone of inhibition by the compound against Normal fibroblasts at dose of 210 ug/disk; Range 0-330. Format: functional. The essentials:
as §2

Assay [16] relates to L1210. The assay is described as follows: Zone of inhibition by the compound against L1210 Cells at dose of 200 ug/disk; Range 0-250. The format is functional, Mus musculus. In a few lines: as §2
Assay [17] is described as follows: Zone of inhibition by the compound against Normal fibroblasts at dose of 210 ug/disk; Range 0-270. The format is functional. In a few lines:
as §2

Assay [18] has as its system L1210. Description: Zone of inhibition by the compound against L1210 Cells at dose of 210 ug/disk; Range 200-270. The format is functional, Mus musculus. The essentials:
as §2

In assay [19] the test system is HCT-116. Description: Zone of inhibition by the compound against HCT116 human tumor cells at dose of 210 ug/disk; Range 470-530. The format is functional. In a few lines: as §1

Structures are written as SMILES.

With `O=C(NS(=O)(=O)c1ccc(Cl)cc1)c1ccc(Cl)cc1Cl`, in [1], the Zone of inhibition is 660 zone of inhibition units.

What is called IC50 is the concentration needed to halve the response being measured. Low readings indicate inhibition by little substance, high ones a need for much substance. Take `O=C(NS(=O)(=O)c1cccs1)c1ccc(Cl)cc1Cl`: the Zone of inhibition in assay [2] is 350 zone of inhibition units; in assay [3], 0 zone of inhibition units; in assay [4], 490 zone of inhibition units. The molecule further yielded an IC50 in assay [5] of 540 nM.

Turning to `O=C(NS(=O)(=O)c1ccc2ccsc2c1)c1ccc(Cl)cc1Cl`, the IC50 in assay [5] was found to be 640 nM.

In assay [5], `O=C(NS(=O)(=O)c1cc(Br)c(Br)s1)c1ccc(Cl)cc1Cl` returned an IC50 of 220 nM.

Regarding `O=C(NS(=O)(=O)c1cc2ccccc2s1)c1ccc(Cl)cc1Cl`, the Zone of inhibition is 370 zone of inhibition units in assay [6], 100 zone of inhibition units in assay [7] and 500 zone of inhibition units in [8]. In [5], this molecule displayed an IC50 of 960 nM.

For `O=C(NS(=O)(=O)c1ccc(Cl)c(Cl)c1)c1ccc(Cl)cc1Cl`, in assay [1], the Zone of inhibition is 560 zone of inhibition units.

In assay [5], `CCc1nc(S(=O)(=O)NC(=O)c2ccc(Cl)cc2Cl)c[nH]1` registered an IC50 above 20000 nM.

As for `O=C(NS(=O)(=O)c1ccc2sccc2c1)c1ccc(Cl)cc1Cl`, it took 620 nM to reach half-maximal inhibition in assay [5] (IC50).

Regarding `N#Cc1ccc(S(=O)(=O)NC(=O)c2ccc(Cl)cc2Cl)s1`, the midpoint of inhibition in [5], the IC50, lay at 3160 nM.

Turning to `O=C(NS(=O)(=O)c1ccccc1)c1ccc(Cl)cc1Cl`, the Zone of inhibition in assay [9] was 700 zone of inhibition units.

With `O=C(NS(=O)(=O)c1ccc2c(c1)OCO2)c1ccc(Cl)cc1Cl`, the Zone of inhibition in assay [10] is 400 zone of inhibition units; in [1] it was 610 zone of inhibition units; in [11], 0 zone of inhibition units. The molecule also had an IC50 in assay [5] of 480 nM.

The molecule `O=C(NS(=O)(=O)c1cccc2cc[nH]c12)c1ccc(Cl)cc1Cl` displayed an IC50 in [5] of 3040 nM.

The molecule `CCc1ccc(S(=O)(=O)NC(=O)c2ccc(Cl)cc2Cl)s1` gave an IC50 in assay [5] of 310 nM.

Take `O=C(NS(=O)(=O)c1ccc2c(c1)CCO2)c1ccc(Cl)cc1Cl`: the Zone of inhibition was 400 zone of inhibition units in assay [12], 680 zone of inhibition units in assay [8] and 0 zone of inhibition units in assay [13]. Further, in assay [5], 430 nM corresponded to half-maximal inhibition (IC50).

Regarding `Cc1ccc(S(=O)(=O)NC(=O)c2ccc(Cl)cc2Cl)s1`, in assay [5], the concentration for half-maximal inhibition (IC50) was determined as 600 nM.

For `CN1CCc2ccc(S(=O)(=O)NC(=O)c3ccc(Cl)cc3Cl)cc21`, the Zone of inhibition in assay [14] was 60 zone of inhibition units; in assay [15], 330 zone of inhibition units; in assay [8], 630 zone of inhibition units. The same molecule returned an IC50 in [5] of 1540 nM.

As to `O=C(NS(=O)(=O)c1cc2ccccc2o1)c1ccc(Cl)cc1Cl`, in assay [5], inhibition was half-maximal at 970 nM (IC50).

As to `COc1ccc(S(=O)(=O)NC(=O)c2ccc(Cl)cc2Cl)s1`, the IC50 in assay [5] was found to be 680 nM.

On to `COC(=O)c1ccc(S(=O)(=O)NC(=O)c2ccc(Cl)cc2Cl)s1`, for which the IC50 in assay [5] stood at 1390 nM.

For the molecule `O=C(NS(=O)(=O)c1cnc(Cl)s1)c1ccc(Cl)cc1Cl`, the IC50 in assay [5] is 1090 nM.

Take `COc1ncc(S(=O)(=O)NC(=O)c2ccc(Cl)cc2Cl)s1`: half-maximal inhibition in assay [5] (IC50) required 540 nM.

Turning to `O=C(NS(=O)(=O)c1ccc2c(c1)OCCO2)c1ccc(Cl)cc1Cl`, the figures for the Zone of inhibition in [10], in assay [16] and in [1] were 400 zone of inhibition units, 250 zone of inhibition units and 580 zone of inhibition units, respectively. The molecule also came in with an IC50 in assay [5] of 400 nM.

In turn, `O=C(NS(=O)(=O)c1ccc(Cl)s1)c1ccc(Cl)cc1Cl` came in with an IC50 in [5] of 360 nM.

Consider `O=C(NS(=O)(=O)c1cccc2sccc12)c1ccc(Cl)cc1Cl`, for which half-maximal inhibition in assay [5] (IC50) was put at 3300 nM.

For the molecule `O=C(NS(=O)(=O)c1ccc2ccoc2c1)c1ccc(Cl)cc1Cl`, it took 590 nM to reach half-maximal inhibition in [5] (IC50).

In the case of `CCc1ncc(S(=O)(=O)NC(=O)c2ccc(Cl)cc2Cl)s1`, half-maximal inhibition in assay [5] (IC50) was put at 600 nM.

Molecule `O=C(NS(=O)(=O)c1cc(Cl)c(Br)s1)c1ccc(Cl)cc1Cl` registered an IC50 in assay [5] of 760 nM.

As to `O=C(NS(=O)(=O)c1cc(Br)cs1)c1ccc(Cl)cc1Cl`, in assay [5], the IC50 was 600 nM.

`O=C(NS(=O)(=O)c1ccc2ccccc2c1)c1ccc(Cl)cc1Cl`: the values for the Zone of inhibition in [17], in assay [18] and in assay [19] were 270 zone of inhibition units, 270 zone of inhibition units and 530 zone of inhibition units, respectively. The IC50 in assay [5] worked out at 800 nM.

`O=C(NS(=O)(=O)c1ccsc1)c1ccc(Cl)cc1Cl` yielded an IC50 in assay [5] of 1270 nM.

`O=C(NS(=O)(=O)c1cccc2ccoc12)c1ccc(Cl)cc1Cl`: in assay [5], 5210 nM corresponded to half-maximal inhibition (IC50).

With `Cc1csc(S(=O)(=O)NC(=O)c2ccc(Cl)cc2Cl)c1`, in assay [5], the half-maximal inhibitory concentration (IC50) was found to be 700 nM.

In turn, `Cc1ncc(S(=O)(=O)NC(=O)c2ccc(Cl)cc2Cl)s1` had an IC50 in assay [5] of 1180 nM.

Regarding `O=C(NS(=O)(=O)c1cccc2ccsc12)c1ccc(Cl)cc1Cl`, the IC50 in [5] was determined as 4160 nM.

Take `O=C(NS(=O)(=O)c1ccc2cc[nH]c2c1)c1ccc(Cl)cc1Cl`: in [5], half-maximal inhibition (IC50) was put at 1870 nM.

`O=C(NS(=O)(=O)c1cc(Cl)cs1)c1ccc(Cl)cc1Cl`: the IC50 in assay [5] is 390 nM.

Source of the values: ChEMBL document CHEMBL1144277, “Acyl sulfonamide anti-proliferatives. Part 2: activity of heterocyclic sulfonamide derivatives” (Bioorg Med Chem Lett, 2005).
